Measurements from ChEMBL document CHEMBL4622840, “Microbial transformation of glycyrrhetinic acid derivatives by Bacillus subtilis ATCC 6633 and Bacillus megaterium CGMCC 1.1741” (Bioorg Med Chem, 2020).

What was measured:
[1] = tested on: RAW264.7; assay: Antiinflammatory activity in mouse RAW264.7 cells assessed as inhibition of NO production preincubated for 1 hr followed by LPS stimulation measured after 24 hrs by Griess reagent based assay; type: functional, cell-based
Procedure, shortened: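 RAW 264.7 macrophages kept at 37 °C under 5% CO2. Cells were exposed to compound for 1 h, then stimulated with LPS at 1.0 μg/mL. After 24 h, nitrite/NO in the medium was read with Griess reagent.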

[2] = Cytotoxicity against mouse RAW264.7 cells assessed as cell viability; type: cell-based; parameters: concentration or dose not given beside the values; details: read-out: Activity
[3] = Mus musculus, RAW264.7, read-out: IC50

Compound | IC50 ([1]; raw264.7) | IC50 [1, 3] [µM] | viability [2] [%]
CC1(C)[C@@H](O)CC[C@]2(C)[C@H]3C(=O)C=C4[C@@H]5C[C@@](C)(CO)CC[C@]5(C)CC[C@@]4(C)[C@]3(C)CC[C@@H]12 |  | 50.3 | 56.6
CC1(C)[C@@H](O)CC[C@]2(C)[C@H]3CC=C4[C@@H]5C[C@@](C)(CO)CC[C@]5(C)CC[C@@]4(C)[C@]3(C)CC[C@@H]12 |  | 48.2 | 102
CC1(C)[C@@H](O[C@@H]2O[C@H](CO)[C@@H](O)[C@H](O)[C@H]2O)CC[C@]2(C)[C@H]3C(=O)C=C4[C@@H]5C[C@@](C)(C=O)CC[C@]5(C)CC[C@@]4(C)[C@]3(C)CC[C@@H]12 | Not Active |  | 7.33
CC1(C)[C@@H](O[C@@H]2O[C@H](CO)[C@@H](O)[C@H](O)[C@H]2O)CC[C@]2(C)[C@H]3C(=O)C=C4[C@@H]5C[C@@](C)(C(=O)O[C@@H]6O[C@H](CO)[C@@H](O)[C@H](O)[C@H]6O)CC[C@]5(C)CC[C@@]4(C)[C@]3(C)CC[C@@H]12 | Not Active |  | 121
CC1(C)[C@@H](O[C@@H]2O[C@H](CO)[C@@H](O)[C@H](O)[C@H]2O)CC[C@]2(C)[C@H]3C(=O)C=C4[C@@H]5C[C@@](C)(CO)CC[C@]5(C)CC[C@@]4(C)[C@]3(C)CC[C@@H]12 | Not Active |  | 1.22
CC1(C)[C@@H](O)CC[C@]2(C)[C@H]3CC=C4[C@@H]5C[C@@](C)(C(=O)O)CC[C@]5(C)CC[C@@]4(CO)[C@]3(C)[C@@H](O)C[C@@H]12 | Not Active |  | 114
CC1(C)[C@@H](O)CC[C@]2(C)[C@H]3CC=C4[C@@H]5C[C@@](C)(CO)CC[C@]5(C)C[C@H](O)[C@@]4(C)[C@]3(C)[C@@H](O)C[C@@H]12 | Not Active |  | 120
CC1(C)[C@@H](O)CC[C@]2(C)[C@H]3CC=C4[C@@H]5C[C@@](C)(C(=O)O)CC[C@]5(C)CC[C@@]4(C)[C@]3(C)CC[C@@H]12 |  | 25.6 | 83.4
O=c1c(O)c(-c2ccc(O)c(O)c2)oc2cc(O)cc(O)c12 [QUERCETIN] |  | 4.53 | 106

The next lines start with results.

IC50 ([1]; raw264.7) | IC50 [1, 3] [µM] | Compound | viability [2] [%]
Not Active |  | CC1(C)CC[C@]2(C(=O)O)CC[C@]3(C)C(=CC(=O)[C@@H]4[C@@]5(C)CC[C@H](O)C(C)(C)[C@@H]5CC[C@]43C)[C@@H]2C1 | 111
 | 38.3 | CC1(C)C(=O)CC[C@]2(C)[C@H]3CC=C4[C@@H]5C[C@@](C)(CO)CC[C@]5(C)CC[C@@]4(C)[C@]3(C)CC[C@@H]12 | 110
 | 11.1 | CC1(C)CC[C@]2(C(=O)O[C@@H]3O[C@H](CO)[C@@H](O)[C@H](O)[C@H]3O)CC[C@]3(C)C(=CC(=O)[C@@H]4[C@@]5(C)CC[C@H](O)C(C)(C)[C@@H]5CC[C@]43C)[C@@H]2C1 | 82.7
 | 0.07 | CC1(C)[C@@H](O)CC[C@]2(C)[C@H]3CC=C4[C@@H]5C[C@@](C)(CO)CC[C@]5(C)C[C@H](O)[C@@]4(CO)[C@]3(C)[C@@H](O)C[C@@H]12 | 107
Not Active |  | CC1(C)[C@@H](O)CC[C@]2(C)[C@H]3[C@H](O)C=C4[C@@H]5C[C@@](C)(CO)CC[C@]5(C)C[C@H](O)[C@@]4(C)[C@]3(C)[C@@H](O)C[C@@H]12 | 112
Not Active |  | CC1(C)[C@@H](O)CC[C@]2(C)C3[C@H](O)C=C4[C@@H]5C[C@@](C)(CO)CC[C@]5(C)CC[C@@]4(C=O)[C@]3(C)[C@@H](O)C[C@@H]12 (stereo not given in full) | 130
Not Active |  | CC1(C)[C@@H](O)CC[C@]2(C)[C@H]3C(=O)C=C4[C@@H]5C[C@@](C)(C(=O)O[C@@H]6O[C@H](CO)[C@@H](O)[C@H](O)[C@H]6O)CC[C@]5(C)CC[C@@]4(C)[C@]3(C)CC[C@@H]12 | 94.8
 | 68.9 | CC1(C)[C@@H](O)CC[C@]2(C)C3=CC=C4[C@@H]5C[C@@](C)(CO)CC[C@]5(C)C[C@H](O)[C@@]4(CO)[C@]3(C)[C@@H](O)C[C@@H]12 | 130
 | 47.2 | CC1(C)[C@@H](O)CC[C@]2(C)[C@H]3C(=O)C=C4[C@@H]5C[C@@](C)(C=O)CC[C@]5(C)CC[C@@]4(C)[C@]3(C)CC[C@@H]12 | 89.6
 | 0.64 | CC1(C)[C@@H](O)CC[C@]2(C)[C@H]3CC=C4[C@@H]5[C@H](O)[C@@](C)(CO)CC[C@]5(C)C[C@H](O)[C@@]4(C)[C@]3(C)[C@@H](O)C[C@@H]12 | 125
Not Active |  | CC1(C)[C@@H](O)CC[C@]2(C)[C@H]3C(=O)C=C4[C@@H]5C[C@@](C)(C(=O)O)CC[C@]5(C)CC[C@@]4(C)[C@]3(C)CC[C@@H]12 [ENOXOLONE] | 4.04
